Assay results as given in ChEMBL document CHEMBL4024729, “Copalic acid analogs down-regulate androgen receptor and inhibit small chaperone protein” (Bioorg Med Chem Lett, 2017).
The source made the active and inactive calls. The calls are words filed in the database; no cut-off is given here.

What was measured:
[1] = target: Heat shock protein beta-1 (Homo sapiens) (UniProt P04792); experiment: Inhibition of heat shock protein 27 in human LNCaP cells assessed as decrease in AR protein level at 200 uM after 48 hrs by Western blot method; format: cell-based
Summary of the method: (§1)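 LNCaP cells treated with DMSO or compound for 48 h. Whole-cell extracts probed by Western blot with specific antibodies against AR and β-actin. Three independent experiments.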

[2] = target: Heat shock protein beta-1 (Homo sapiens) (UniProt P04792); experiment: Inhibition of heat shock protein 27 in human LNCaP cells assessed as decrease in AR protein level at 20 uM after 48 hrs by Western blot method; format: cell-based; summary of the method: as §1
[3] = organism: Homo sapiens; experiment: Inhibition of alpha crystallin (unknown origin) assessed as increase in DTT induced insulin aggregation at 10 uM pretreated for 5 mins followed by DTT addition measured after 45 mins
Summary of the method: (§2)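 Insulin 1 mg/ml stock and alpha-crystallin 5 mg/ml stock mixed in PBS containing compound. Incubated 5 min at 37 °C, then aggregation started with 1 M DTT stock. A400 followed for 45 min at 37 °C. Controls were insulin with or without alpha-crystallin in 0.1% DMSO. Triplicate wells; three independent experiments.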

[4] = target: Heat shock protein beta-1 (Homo sapiens) (UniProt P04792); experiment: Inhibition of heat shock protein 27 in human LNCaP cells assessed as decrease in AR protein level after 48 hrs by Western blot method; format: cell-based; summary of the method: as §1
[5] = system: LNCaP; experiment: Growth inhibition of human LNCAP cells after 72 hrs by MTT assay; format: functional, cell-based
Summary of the method: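 LNCaP cells treated with DMSO or a range of compound concentrations, four replicates each, for 72 h. Viability read by MTT assay.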

[6] = Effect on DTT interaction with insulin at <= 10 uM measured after 45 mins; summary of the method: as §2
[7] = target: Heat shock protein beta-1 (Homo sapiens) (UniProt P04792); experiment: Inhibition of heat shock protein 27 in human LNCaP cells assessed as decrease in AR protein level at 5 uM after 48 hrs by Western blot method; format: cell-based; summary of the method: as §1

Heat shock protein beta-1 (Homo sapiens), sequence (P04792 whole entry): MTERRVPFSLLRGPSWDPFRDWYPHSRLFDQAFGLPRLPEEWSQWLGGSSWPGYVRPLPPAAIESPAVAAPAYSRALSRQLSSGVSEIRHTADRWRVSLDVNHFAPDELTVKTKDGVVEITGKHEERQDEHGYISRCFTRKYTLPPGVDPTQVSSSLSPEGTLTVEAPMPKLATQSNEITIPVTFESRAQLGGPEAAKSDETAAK

| Compound | inhibition [1] | AR protein decrease (active/not active) [2] | other results |
| --- | --- | --- | --- |
| C[C@@H]1CC[C@@]2(C)C(C(=O)O)=CCC[C@@H]2[C@@]1(C)CCc1ccoc1 | Active |  |  |
| C=C1CC[C@@H]2C(C)(C)CCC[C@@]2(C)[C@@H]1CC/C(C)=C/C(=O)O | Active | inactive |  |
| C=C1CC[C@@H]2C(C)(C)CCC[C@@]2(C)[C@@H]1CC/C(C)=C/C(=O)NCCc1ccccc1 |  | Active |  |
| C=C1CC[C@@H]2C(C)(C)C(OC(C)=O)CC[C@@]2(C)[C@@H]1CC/C(C)=C/C(=O)O (stereo partly drawn) | Active |  |  |

Now from value to molecule, other results behind:

| inhibition [1] | AR protein decrease (active/not active) [2] | Compound | other results |
| --- | --- | --- | --- |
|  | Active | C=C1CC[C@@H]2C(C)(C)CCC[C@@]2(C)[C@@H]1CC/C(C)=C/C(=O)Nc1ccc(C)cc1 |  |
|  | Active | C=C1CC[C@@H]2C(C)(C)CCC[C@@]2(C)[C@@H]1CC/C(C)=C/C(=O)Nc1ccc(I)cc1 |  |
|  | Active | C=C1CC[C@@H]2C(C)(C)CCC[C@@]2(C)[C@@H]1CC/C(C)=C/C(=O)Nc1ccc(C#N)cc1 | inhibition [3]: Active; inhibition [4]: Dose-dependent effect; IC50 [5]: 9.81 µM |
|  | Active | C=C1CC[C@@H]2C(C)(C)CCC[C@@]2(C)[C@@H]1CC/C(C)=C/C(=O)Nc1cccc(Br)c1 |  |
|  | Active | C=C1CC[C@@H]2C(C)(C)CCC[C@@]2(C)[C@@H]1CC/C(C)=C/C(=O)Nc1ccc(OC)cc1 | Activity [6]: inactive; inhibition [7]: Active; inhibition [3]: Active; inhibition [4]: Dose-dependent effect; IC50 [5]: 1.73 µM |
